Experiments:
[1] = Drug hydrolysis in perfused Wistar rat jejunal S9 fraction at 500 uM assessed per mg protein; format: ADME, Jejunum; conditions: s9, 500 µM
Procedure, shortened: (§1)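 Jejunal mucosal homogenate or S9 (HEPES pH 7.4/KCl) taken from intact jejunum, or after 40 min perfusion with or without 400 µM BNPP. Protein at 400 µg/ml incubated at 37°C with 500 µM drug. Added BNPP (100 or 1000 µM) pre-incubated 5 min. Temocaprilat formed measured by HPLC and given as nmol/min/mg protein and % of control. Mean ± S.D., n = 4.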

Jejunum [2] = assay: Intracellular drug level in Wistar rat jejunum pre-perfused with 400 uM CES inhibitor BNPP at 100 uM at pH 5.4 by in-situ single-pass perfusion method; format: ADME, tissue-based; conditions: in vivo, pH 5.4, 100 µM
Procedure, shortened: (§2)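 Same in situ jejunal single-pass perfusion, with carboxylesterase blocked by pre-perfusing the lumen with 400 µM BNPP for 40 min. Then 100 µM drug in luminal phosphate buffer (pH 5.4 or 6.4) at 0.2 ml/min. Vascular Krebs–Henseleit (pH 7.4) at 2.5 ml/min. Luminal, vascular and tissue levels measured by HPLC. Rates are luminal disappearance and appearance in lumen or mesenteric vein. Mean ± S.D., n = 3.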

Jejunum [3] = assay: Apparent absorption clearance in Wistar rat jejunum at 100 uM at pH 7.4 by in-situ single-pass perfusion method; format: ADME, tissue-based; conditions: in vivo, pH 7.4, 100 µM
Procedure, shortened: (§3)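 Rats fasted 18–24 h, anesthetized with intraperitoneal pentobarbital. Isolated cannulated jejunal segment kept at 37°C in Krebs–Henseleit buffer with 3% BSA and 10 mM glucose. Vascular perfusion with Krebs–Henseleit (pH 7.4) at 2.5 ml/min. Lumen perfused at 0.2 ml/min with phosphate buffer (pH 5.4, 6.4 or 7.4) containing 100 µM drug plus FD-4. Luminal and vascular samples assayed by HPLC (UV 258 nm). Parameters normalized to 10 cm intestine. Mean ± S.D., n = 3–6.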

Jejunum [4] = assay: Apparent hydrolytic clearance in Wistar rat jejunum at 100 uM at pH 6.4 by in-situ single-pass perfusion method; format: ADME, tissue-based; conditions: in vivo, pH 6.4, 100 µM; procedure, shortened: as §3
Jejunum [5] = assay: Drug hydrolysis in perfused Wistar rat jejunum mucosal homogenate at 500 uM assessed per mg protein; format: ADME, tissue-based; conditions: tissue homogenate; procedure, shortened: as §1
Jejunum [6] = assay: Intracellular drug level in Wistar rat jejunum treated with Temocaprilat at 100 uM at pH 7.4 by in-situ single-pass perfusion method; format: ADME, tissue-based; conditions: in vivo, pH 7.4, 100 µM
Jejunum [7] = assay: Apparent hydrolytic clearance in Wistar rat jejunum pre-perfused with 400 uM CES inhibitor BNPP at 100 uM at pH 5.4 by in-situ single-pass perfusion method; format: ADME, tissue-based; conditions: in vivo, pH 5.4, 100 µM; procedure, shortened: as §2
Jejunum [8] = assay: Intracellular drug level in Wistar rat jejunum treated with Temocaprilat at 100 uM at pH 6.4 by in-situ single-pass perfusion method; format: ADME, tissue-based; conditions: in vivo
Jejunum [9] = assay: Drug hydrolysis in intact Wistar rat jejunum mucosal homogenate at 500 uM assessed per mg protein in presence of 100 uM CES inhibitor BNPP; format: ADME, tissue-based; conditions: tissue homogenate; procedure, shortened: as §1
[10] = Drug hydrolysis in Wistar rat duodenal S9 fraction in presence of 1 mM CES inhibitor BNPP; format: ADME, Duodenum
Procedure, shortened: (§4)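 Duodenal or jejunal mucosa from fasted rats homogenized in 50 mM HEPES (pH 7.4) with 1.15% KCl; S9 is the 9000 g supernatant. S9 pre-incubated 5 min at 37°C, then drug added at 10–500 µM final (1% DMSO). Run for 20 min, stopped with acetonitrile, temocaprilat formed measured by HPLC. Km and Vmax from Michaelis–Menten nonlinear fit. Inhibitor (1 mM BNPP) pre-incubated 5 min. Results as % of control.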

[11] = Ratio of Vmax to Km for drug hydrolysis in Wistar rat duodenal S9 fraction assessed per mg protein; format: ADME, Duodenum
Procedure, shortened: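 Duodenal or jejunal mucosal S9 (9000 g supernatant) in 50 mM HEPES pH 7.4, pre-incubated 5 min at 37°C. Substrate added at 10–500 µM final in 1% DMSO and incubated 20 min; stopped with acetonitrile. Temocaprilat formation measured by HPLC. Km and Vmax from nonlinear Michaelis–Menten fit; intrinsic clearance as Vmax/Km; mean ± S.D.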

Jejunum [12] = assay: Drug uptake in Wistar rat jejunum mesenteric vein assessed as rate of drug appearance at 100 uM by in-situ single-pass perfusion method; format: ADME, tissue-based; conditions: in vivo; procedure, shortened: as §3
[13] = Drug hydrolysis in perfused Wistar rat jejunal S9 fraction at 500 uM assessed per mg protein in presence of 400 uM CES inhibitor BNPP; format: ADME, Jejunum; conditions: s9, 500 µM; procedure, shortened: as §1
Jejunum [14] = assay: Drug uptake in Wistar rat jejunum pre-perfused with 400 uM CES inhibitor BNPP assessed as rate of temocaprilat disappearance at 100 uM at pH 5.4 by in-situ single-pass perfusion method; format: ADME, tissue-based; conditions: in vivo, pH 5.4, 100 µM; procedure, shortened: as §2
Jejunum [15] = assay: Apparent absorption clearance in Wistar rat jejunum pre-perfused with 400 uM CES inhibitor BNPP at 100 uM at pH 6.4 by in-situ single-pass perfusion method; format: ADME; conditions: in vivo, pH 6.4, 100 µM; procedure, shortened: as §2
[16] = Drug hydrolysis in Wistar rat duodenal S9 fraction assessed as rate of hydrolysis per mg protein; format: ADME, Duodenum; procedure, shortened: as §4
[17] = Partition coefficient, log P between n-octanol and phosphate buffer at pH 7.4; format: physicochemical
[18] = Drug hydrolysis in intact Wistar rat jejunal S9 fraction at 500 uM assessed per mg protein in presence of 1000 uM CES inhibitor BNPP; format: ADME, Jejunum; conditions: s9, 500 µM; procedure, shortened: as §1
[19] = Drug hydrolysis in Wistar rat jejunal S9 fraction in presence of 1 mM CES inhibitor BNPP; format: ADME, Jejunum; procedure, shortened: as §4
[20] = Permeability in Wistar rat jejunum pre-perfused with 400 uM CES inhibitor BNPP at 100 uM at pH 5.4 by in-situ single-pass perfusion method; format: ADME, tissue-based; conditions: other: in-situ single-pass perfusion of the jejunum, pH 5.4, with BNPP (CES inhibitor) 400 uM, read-out: Peff (converted)
Procedure, shortened: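 Fasted, pentobarbital-anesthetized rats. Jejunum pre-perfused with BNPP (400 µM) for 40 min to inhibit CES. Lumen then perfused at 0.2 ml/min with 100 μM drug in phosphate buffer (pH 5.4 or 6.4). Vascular side received Krebs–Henseleit buffer (pH 7.4) at 2.5 ml/min. Luminal drug quantified by HPLC; Peff normalized to 10 cm segment; mean ± S.D., n = 3.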

Jejunum [21] = assay: Drug hydrolysis in intact Wistar rat jejunum mucosal homogenate at 500 uM assessed per mg protein; format: ADME, tissue-based; conditions: tissue homogenate; procedure, shortened: as §1
[22] = Drug hydrolysis in Wistar rat jejunal S9 fraction; format: ADME, Jejunum; procedure, shortened: as §4
Jejunum [23] = assay: Drug uptake in Wistar rat jejunum pre-perfused with 400 uM CES inhibitor BNPP assessed as rate of drug appearance at 100 uM at pH 6.4 by in-situ single-pass perfusion method; format: ADME, tissue-based; conditions: in vivo, pH 6.4, 100 µM; procedure, shortened: as §2
Jejunum [24] = assay: Intracellular drug level in Wistar rat jejunum assessed as temocaprilat level pre-perfused with 400 uM CES inhibitor BNPP at 100 uM at pH 6.4 by in-situ single-pass perfusion method; format: ADME, tissue-based; conditions: in vivo, pH 6.4, 100 µM; procedure, shortened: as §2
Jejunum [25] = assay: Drug hydrolysis in perfused Wistar rat jejunum mucosal homogenate at 500 uM assessed per mg protein in presence of 400 uM CES inhibitor BNPP; format: ADME, tissue-based; conditions: tissue homogenate; procedure, shortened: as §1
Jejunum [26] = assay: Apparent hydrolytic clearance in Wistar rat jejunum at 100 uM at pH 7.4 by in-situ single-pass perfusion method; format: ADME, tissue-based; conditions: in vivo; procedure, shortened: as §3
[27] = Permeability in Wistar rat jejunum at 100 uM at pH 5.4 by in-situ single-pass perfusion method; format: ADME, tissue-based; conditions: other: in-situ single-pass perfusion of the jejunum, read-out: Peff (converted)
Procedure, shortened: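 Rats fasted 18–24 h and anesthetized with intraperitoneal pentobarbital. Jejunal loop perfused at 0.2 ml/min with phosphate buffer (pH 5.4, 6.4 or 7.4) containing 100 μM drug and FD-4 (0.1 mg/ml). Vascular perfusate was Krebs–Henseleit bicarbonate buffer (pH 7.4) at 2.5 ml/min, segment kept at 37°C. Drug and metabolite measured by HPLC (UV 258 nm). Peff normalized to 10 cm intestine; mean ± S.D., n = 3–6.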

What does the source list for `CCOC(=O)[C@H](CCc1ccccc1)N[C@H]1CS[C@H](c2cccs2)CN(CC(=O)O)C1=O` [TEMOCAPRIL]?
Drug degradation [1]: 4.28 nmol/min; Drug uptake (Jejunum [2]): 20.6 nmol/g; CL(app) (Jejunum [3]): 1.23 µL/min; CL (Jejunum [4]): 35.4 µL/min; Drug degradation (Jejunum [5]): 3.96 nmol/min; Drug uptake (Jejunum [6]): 17.6 nmol/g; CL (Jejunum [7]): 24.9 µL/min; Drug uptake (Jejunum [8]): 18.1 nmol/g; Drug degradation (Jejunum [9]): 2.23 nmol/min; Stability [10]: Stable; Vmax/Km [11]: 109 µL/min; Drug uptake (Jejunum [12]): 0.147 nmol/min; Drug degradation [13]: 0.625 nmol/min; CL (Jejunum [14]): 1.01 nmol/min; CL(app) (Jejunum [15]): 7.64 µL/min; Vmax [16]: 5.2 nmol/min/mg; logD [17]: 0.1; Drug degradation [18]: 0.488 nmol/min; Stability [19]: Stable; Papp at 100 µM [20]: 49.8 ×10⁻⁶ cm/s; Drug degradation (Jejunum [21]): 4.17 nmol/min; Km [22]: 47.3 µM; CL (Jejunum [23]): 0.696 nmol/min; Drug uptake (Jejunum [24]): 14.6 nmol/g; Drug degradation (Jejunum [25]): 2.05 nmol/min; CL (Jejunum [26]): 43.2 µL/min; Papp at 100 µM [27]: 76 ×10⁻⁶ cm/s
